Converted amounts (≈) assume the structure as drawn. The source made the active and inactive calls. The calls are words filed in the database; no cut-off is given here.
Legend:
L6 = experiment: Cytotoxicity against rat L6 cells; format: cell-based
Danio rerio [1] = species: Danio rerio; experiment: Hepatotoxicity in zebrafish larvae at 300 uM measured during 3 to 6 days of post-fertilization; format: organism-based; conditions: in vivo
Method in brief: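 Larvae with DsRed-fluorescent livers were exposed from 3 to 6 dpf; vehicle was 1% DMSO. At 6 dpf, livers were photographed under a stereomicroscope and scored as normal, reduced fluorescence, reduced size, enlarged or absent. Paracetamol 300 μM served as the positive control.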

[2] = Inhibition of Plasmodium falciparum FabI
Method in brief: (§1)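 Recombinant P. falciparum FAS-II enzymes (FabI, FabZ, FabG) were assayed for inhibition. IC50 values (μg/ml) are the average of at least two independent assays run in duplicate.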

Danio rerio [3] = species: Danio rerio; experiment: Hepatotoxicity in zebrafish larvae during 3 to 6 days of post-fertilization; format: organism-based; conditions: in vivo
Method in brief: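 Larvae with DsRed-fluorescent livers are exposed from 3 dpf for 3 days, at a range of concentrations up to each compound's maximum tolerated concentration. Vehicle is 1% DMSO, and paracetamol 300 μM is the positive control. At 6 dpf, livers are imaged and scored as normal, reduced fluorescence, reduced size, enlarged or absent.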

[4] = Inhibition of Plasmodium falciparum FabG; method in brief: as §1
[5] = Inhibition of Plasmodium falciparum FabZ; method in brief: as §1
Plasmodium berghei [6] = experiment: Antimalarial activity against liver stage of Plasmodium berghei infected in human Huh7 cells assessed as reduction in parasite load treated after 2 hrs of infection for 46 hrs by luciferase assay; format: functional, organism-based; conditions: Huh-7, Liver
Method in brief: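 Huh7 hepatoma cells infected with luciferase-expressing P. berghei sporozoites. Parasite load measured by luciferase signal at 44 hpi (48 hpi in the figure legend) and expressed as percent of control. IC50 is the average of at least two independent assays run in duplicate.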

[7] = Cytotoxicity against human HuH7 cells assessed as cell viability by Alamar Blue assay; format: cell-based; conditions: huh-7
Method in brief: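 Host-cell viability was measured in the same P. berghei-infected Huh7 wells. Cells were treated from 2 hpi, and Alamar Blue fluorescence was read at the time of infection analysis (48 hpi). Cell confluency is reported in arbitrary units.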

Plasmodium berghei [8] = experiment: Antimalarial activity against liver stage of GFP-expressing Plasmodium berghei infected in human Huh7 cells assessed as reduction in parasite load treated after 2 hrs of infection for 46 hrs by confocal microscopy; format: functional, organism-based; conditions: Huh-7
Method in brief: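 Huh7 hepatoma cells infected with GFP-expressing P. berghei sporozoites. Treated at 2 hpi for 46 h at single fixed concentrations; vehicle DMSO 0.4%. Cells fixed in 4% PFA. Exo-erythrocytic forms immunolabelled with anti-PbHsp70 and an Alexa-488 secondary antibody; nuclei stained with Hoechst. Imaged by confocal microscopy.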

[9] = Critical micelle concentration of the compound in 1X phosphate-buffered saline containing rhodamine 6G at 2.5 x 10^-6 M by spectrophotometry; format: ADME; conditions: buffer
Plasmodium falciparum = experiment: Antimalarial activity against blood stage of multidrug-resistant Plasmodium falciparum K1 after 72 hrs by [3H]hypoxanthine incorporation assay; format: functional, organism-based
Method in brief: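 Blood-stage P. falciparum K1 growth is measured by 3H-hypoxanthine incorporation. IC50 is given in μg/ml as the mean of at least two independent assays, each run in duplicate.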

Row | Compound | IC50 [2] | MTD (Danio rerio [3]) | IC50 [4] | IC50 [5] | IC50 (Plasmodium berghei [6]) | further results
1 | COc1cc([C@@H]2c3cc4c(cc3[C@H](O)[C@H]3COC(=O)[C@H]23)OCO4)cc(OC)c1OC [PODOFILOX] |  |  |  |  |  | IC50 (L6): 0.02 µg/mL (≈ 0.0483 µM)
2 | CC(=O)Nc1ccc(O)cc1 [ACETAMINOPHEN] |  |  |  |  |  | Activity (Danio rerio [1]): Toxic
3 | Oc1cc(Cl)ccc1Oc1ccc(Cl)cc1Cl [TRICLOSAN] | 0.015 µg/mL (≈ 0.0518 µM) |  |  |  |  | 
4 | CCCCCCCCCCCCCCCC(=O)O [PALMITIC ACID] | > 100 µg/mL | 700 µM | > 100 µg/mL | > 100 µg/mL | > 25 µg/mL | 
5 | CCCCCCCCCCCC#CC(=O)O | 1.2 µg/mL (≈ 5.35 µM) | 1.2 µM | 5.5 µg/mL (≈ 24.5 µM) | 3.5 µg/mL (≈ 15.6 µM) | 2.87 µg/mL (≈ 12.8 µM) | Activity [7]: Non-toxic
6 | CCCCCCCCCCCCCCCC#CC(=O)O | 0.3 µg/mL (≈ 1.07 µM) | 1 µM | 0.8 µg/mL (≈ 2.85 µM) | 0.28 µg/mL (≈ 0.998 µM) | 0.34 µg/mL (≈ 1.21 µM) | Activity [7]: Non-toxic; inhibition (Plasmodium berghei [8]): Active; CMC [9]: 50 µg/mL; IC50 (Plasmodium falciparum): 6 µg/mL (≈ 21.4 µM)
7 | O=C(O[C@@H]1Cc2c(O)cc(O)cc2O[C@@H]1c1cc(O)c(O)c(O)c1)c1cc(O)c(O)c(O)c1 [EPIGALOCATECHIN GALLATE] |  |  | 0.2 µg/mL (≈ 0.436 µM) | 0.03 µg/mL (≈ 0.0654 µM) |  | 

Source: ChEMBL document CHEMBL3351951, “2-Octadecynoic acid as a dual life stage inhibitor of Plasmodium infections and plasmodial FAS-II enzymes” (Bioorg Med Chem Lett, 2014)
